# Reference: ChEMBL document CHEMBL1155671, “New circulin macrocyclic polypeptides from Chassalia parvifolia” (J Nat Prod, 2000)
# Positions of bridges follow the written chain, without caps; N, C: chain ends. Residues, ends and D or L forms follow the SMILES beside them.
# Experiments:
# Format in all cases: functional, organism-based
# [1] = tested on: Human immunodeficiency virus 1; assay: Antiviral activity against HIV1 G in human CEM-SS cells assessed as inhibition of virus-induced cytopathic effect by XTT assay; conditions: Human immunodeficiency virus 1, CEM-SS
# How it was run: (§1)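 Peptide samples dissolved in 100% DMSO or H2O-DMSO (3:1), then diluted to test concentrations. Tested in an in vitro XTT tetrazolium-based cell assay for protection against the cytopathic effects of productive HIV-1 infection. EC50 is the concentration giving 50% protection, determined separately for each virus strain and target cell line pairing.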
# [2] = tested on: Human immunodeficiency virus 1; assay: Antiviral activity against HIV1 H1122 in human MT2 cells assessed as inhibition of virus-induced cytopathic effect by XTT assay; conditions: Human immunodeficiency virus 1, MT2; how it was run: as §1
# [3] = tested on: Human immunodeficiency virus 1; assay: Antiviral activity against HIV1 3B in human CEM-SS cells assessed as inhibition of virus-induced cytopathic effect by XTT assay; conditions: Human immunodeficiency virus 1, 3B; how it was run: as §1
# [4] = tested on: Human immunodeficiency virus 1; assay: Antiviral activity against HIV1 N119 in human CEM-SS cells assessed as inhibition of virus-induced cytopathic effect by XTT assay; conditions: Human immunodeficiency virus 1, CEM-SS; how it was run: as §1
# [5] = tested on: Human immunodeficiency virus 1; assay: Antiviral activity against HIV1 RF in human CEM-SS cells assessed as inhibition of virus-induced cytopathic effect by XTT assay; conditions: Human immunodeficiency virus 1, RF; how it was run: as §1
# [6] = tested on: Human immunodeficiency virus 1; assay: Antiviral activity against HIV1 A17 in human MT2 cells assessed as inhibition of virus-induced cytopathic effect by XTT assay; conditions: Human immunodeficiency virus 1, A17, MT2; how it was run: as §1
# [7] = tested on: Human immunodeficiency virus 1; assay: Antiviral activity against HIV1 205 in human CEM-SS cells assessed as inhibition of virus-induced cytopathic effect by XTT assay; conditions: Human immunodeficiency virus 1, CEM-SS; how it was run: as §1
# [8] = tested on: Human immunodeficiency virus 1; assay: Antiviral activity against HIV1 3B in human MT2 cells assessed as inhibition of virus-induced cytopathic effect by XTT assay; conditions: Human immunodeficiency virus 1, 3B; how it was run: as §1
# [9] = tested on: Human immunodeficiency virus 1; assay: Antiviral activity against HIV1 G9106 in human MT2 cells assessed as inhibition of virus-induced cytopathic effect by XTT assay; conditions: Human immunodeficiency virus 1, G9106, MT2; how it was run: as §1
# [10] = tested on: Human immunodeficiency virus 1; assay: Antiviral activity against HIV1 SK1 in human CEM-SS cells assessed as inhibition of virus-induced cytopathic effect by XTT assay; conditions: Human immunodeficiency virus 1, CEM-SS; how it was run: as §1
# [11] = tested on: Human immunodeficiency virus 1; assay: Antiviral activity against HIV1 214 in human CEM-SS cells assessed as inhibition of virus-induced cytopathic effect by XTT assay; conditions: Human immunodeficiency virus 1, CEM-SS; how it was run: as §1
structure (smiles),measurement,setting,value
"CC[C@H](C)[C@@H]1NC(=O)[C@@H]2CSSC[C@@H]3NC(=O)[C@H](C(C)C)NC(=O)[C@H](CCCCN)NC(=O)[C@H](CO)NC(=O)[C@H](CCCCN)NC(=O)[C@@H]4CSSC[C@H](NC(=O)[C@H](CO)NC(=O)[C@H](CCC(=O)O)NC(=O)CNC(=O)[C@H](CSSC[C@H](NC(=O)CNC(=O)[C@H](C)NC(=O)[C@H](C(C)C)NC(=O)[C@H](CO)NC(=O)[C@H]([C@@H](C)O)NC1=O)C(=O)N[C@@H](CO)C(=O)N4)NC(=O)[C@@H]1CCCN1C(=O)[C@H]([C@@H](C)CC)NC(=O)CNC(=O)[C@H](CC(N)=O)NC(=O)[C@H](CCCNC(=N)N)NC(=O)[C@H](Cc1ccc(O)cc1)NC3=O)C(=O)N[C@@H](C(C)C)C(=O)N[C@@H](Cc1ccccc1)C(=O)N[C@@H]([C@@H](C)CC)C(=O)N1CCC[C@H]1C(=O)N2 [CIRCULIN C] (cyclo(AGCSCKSKVCYRNGIPCGESCVFIPCITSV); disulfide 3-17, 5-21, 10-26)",EC50,[1],0.111 µM
same,EC50,[2],0.048 µM
same,EC50,[3],0.073 µM
same,EC50,[4],0.241 µM
same,EC50,[5],0.165 µM
same,EC50,[6],0.247 µM
same,EC50,[7],0.155 µM
same,EC50,[8],0.2 µM
same,EC50,[9],0.067 µM
same,EC50,[10],0.051 µM
same,EC50,[11],0.213 µM
"CC[C@H](C)[C@@H]1NC(=O)[C@H](CCCCN)NC(=O)[C@H](CC(=O)O)NC(=O)[C@H](Cc2cnc[nH]2)NC(=O)[C@H](Cc2ccc(O)cc2)NC(=O)[C@@H]2CSSC[C@@H]3NC(=O)[C@@H]4CCCN4C(=O)[C@H]([C@@H](C)CC)NC(=O)[C@H](Cc4c[nH]c5ccccc45)NC(=O)[C@H](C(C)C)NC(=O)[C@@H]4CSSC[C@H](NC(=O)[C@H](CCCCN)NC(=O)[C@H](CSSC[C@H](NC(=O)[C@@H]5CCCN5C1=O)C(=O)NCC(=O)N[C@@H](CCC(=O)O)C(=O)N[C@@H](CO)C(=O)N4)NC(=O)[C@H](CC(N)=O)NC(=O)[C@H](Cc1ccccc1)NC(=O)[C@H](C(C)C)NC(=O)[C@H](CO)NC(=O)[C@H]([C@@H](C)O)NC(=O)[C@H](CC(C)C)NC3=O)C(=O)N[C@@H](CCC(=O)O)C(=O)N[C@@H](CC(N)=O)C(=O)N[C@@H](CCCCN)C(=O)N[C@@H](C(C)C)C(=O)N2 [CIRCULIN E] (cyclo(CENKVCYHDKIPCGESCVWIPCLTSVFNCK); disulfide 1-17, 6-22, 13-29)",EC50,[1],0.05 µM
same,EC50,[2],0.05 µM
same,EC50,[4],0.05 µM
same,EC50,[5],0.05 µM
same,EC50,[6],0.05 µM
same,EC50,[7],0.05 µM
same,EC50,[8],0.05 µM
same,EC50,[9],0.05 µM
same,EC50,[10],0.05 µM
same,EC50,[11],0.05 µM
"CC[C@H](C)[C@@H]1NC(=O)[C@H](C)NC(=O)[C@H](C)NC(=O)[C@H](CO)NC(=O)[C@H]([C@@H](C)CC)NC(=O)[C@@H]2CSSC[C@@H]3NC(=O)[C@H](C(C)C)NC(=O)[C@H](CCCCN)NC(=O)[C@H](CC(N)=O)NC(=O)[C@H](CCCCN)NC(=O)[C@@H]4CSSC[C@H](NC(=O)[C@H](CO)NC(=O)[C@H](CCC(=O)O)NC(=O)CNC(=O)[C@H](CSSC[C@H](NC(=O)CNC1=O)C(=O)N[C@@H](CO)C(=O)N4)NC(=O)[C@@H]1CCCN1C(=O)[C@H]([C@@H](C)CC)NC(=O)[C@H](C)NC(=O)[C@H](CCCNC(=N)N)NC(=O)[C@H](Cc1ccc(O)cc1)NC3=O)C(=O)N[C@@H](C(C)C)C(=O)N[C@@H](Cc1c[nH]c3ccccc13)C(=O)N[C@@H]([C@@H](C)CC)C(=O)N1CCC[C@H]1C(=O)N2 [CIRCULIN F] (cyclo(AAIGCSCKNKVCYRAIPCGESCVWIPCIS); disulfide 5-18, 7-22, 12-27)",EC50,[1],0.05 µM
same,EC50,[2],0.05 µM
same,EC50,[4],0.05 µM
same,EC50,[5],0.05 µM
same,EC50,[6],0.05 µM
same,EC50,[7],0.05 µM
same,EC50,[8],0.05 µM
same,EC50,[9],0.05 µM
same,EC50,[10],0.05 µM
same,EC50,[11],0.05 µM
